Source: paper PMC7613793 (Cell metabolism, 2022)
Entries after “also recorded” stand apart in the source; their conditions may differ.

Experiments:
rat primary tanycytes = assay: pCREB induction in primary tanycytes; format: cell-based; settings: Supplementary Fig. 2a
[1] = test system: tuberal region of the hypothalamus; format: in vivo, mouse; settings: mice, intravenous (jugular vein), 90 nmol/Kg, 15 and 60 seconds after injection; Fig. 1a
primary tanycytes = format: in vitro ADME, rat; settings: 37 °C
How it was run: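 Rat tanycytes from median eminences of P10 pups, seeded on coated permeable supports (90 000 cells/cm2) 17 days after isolation: 4 days in 10% donor bovine serum, then 3 days serum-free with insulin and putrescine. On day 7, 15 min preincubation at 37 °C ± 1000 nM exendin9-39. Apical 0.7 nM 125I-liraglutide (1 μCi/ml) ± unlabeled liraglutide 10–10 000 nM, 60 min, 37 °C, shaking. Uptake read from cut supports; release in fresh buffer up to 1 h.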

[2] = format: in vivo, mouse
[3] = test system: dipeptidyl peptidase 4 (DPP-4); settings: cited from earlier work
hypothalamic neurons = format: in vivo, mouse
[4] = test system: tanycytes and neuron-like cells of the ME and vmARH; assay: pCREB immunohistochemistry in ME/ARH after intravenous liraglutide; format: in vivo, mouse; settings: mice, 90 nmol/Kg, at 1 min, n = 4 animals per group, Fig. 1f-h
How it was run: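 Male mice, 8-10 weeks, fitted with a jugular vein catheter under ketamine-xylazine. Saline or liraglutide given i.v. at 90 nmol/Kg, then transcardial perfusion with saline and 0.1M PBS-4% PFA (pH 7.4). 30 μm free-floating sections double-stained with chicken anti-vimentin and rabbit anti-phospho-CREB. pCREB-positive tanycytes and neuron-like cells counted in ME, vmARH, dmARH and total ARH, 3–4 sections per animal. Unpaired t-test.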

Compound: exendin 9-39
- Effect on liraglutide-induced pCREB in rat primary tanycytes (rat primary tanycytes; co-treatment with liraglutide): blunted

Compound: liraglutide^564: fluorescently labeled liraglutide provided by Novo Nordisk
- Route of brain entry of fluorescently labeled liraglutide [1]: does not extravasate from BBB vessels

Compound: ^125I-liraglutide: radioactively labeled liraglutide
- Liraglutide accumulation in tanycytes relative to endothelial cells (primary tanycytes; 125I-liraglutide 0.7 nM, with or without unlabeled liraglutide 10 μM, transwell, uptake buffer pH 7.4, 60 min, n = 3, 3, 8, 8 wells from 2 independent experiments, Fig. 1c): approximately 4 times
- Time to saturation of uptake by tanycytes (primary tanycytes; pulse-chase experiment in vitro, Fig. 1e): ≤ 15 min

Compound: CCCCCCCCCCCCCCCC(=O)N[C@@H](CCC(=O)NCCCC[C@H](NC(=O)[C@H](C)NC(=O)[C@H](C)NC(=O)[C@H](CCC(N)=O)NC(=O)CNC(=O)[C@H](CCC(=O)O)NC(=O)[C@H](CC(C)C)NC(=O)[C@H](Cc1ccc(O)cc1)NC(=O)[C@H](CO)NC(=O)[C@H](CO)NC(=O)[C@@H](NC(=O)[C@H](CC(=O)O)NC(=O)[C@H](CO)NC(=O)[C@@H](NC(=O)[C@H](Cc1ccccc1)NC(=O)[C@@H](NC(=O)CNC(=O)[C@H](CCC(=O)O)NC(=O)[C@H](C)NC(=O)[C@@H](N)Cc1cnc[nH]1)[C@@H](C)O)[C@@H](C)O)C(C)C)C(=O)N[C@@H](CCC(=O)O)C(=O)N[C@@H](Cc1ccccc1)C(=O)N[C@H](C(=O)N[C@@H](C)C(=O)N[C@@H](Cc1c[nH]c2ccccc12)C(=O)N[C@@H](CC(C)C)C(=O)N[C@H](C(=O)N[C@@H](CCCNC(=N)N)C(=O)NCC(=O)N[C@@H](CCCNC(=N)N)C(=O)NCC(=O)O)C(C)C)[C@@H](C)CC)C(=O)O [liraglutide]
- Energy expenditure ([2]; control mice, 0.1 mg/kg for 3 consecutive days, vs saline): markedly reduced
- Food intake ([2]; control mice, 0.1 mg/kg for 3 consecutive days, vs saline, Fig. 3b): markedly reduced
- Fatty acid oxidation ([2]; control mice, 0.1 mg/kg for 3 consecutive days, Fig. 3e): increased fatty acid oxidation
- Fat mass ([2]; control mice, 0.1 mg/kg for 3 consecutive days, NMR body composition, Fig. 3d): fat mass reduction
- Anti-obesity effects in iBot mice ([2]; mouse, in vivo, 0.1 mg/kg): abrogated
- pCREB in rat primary tanycytes (rat primary tanycytes; liraglutide treatment): induced
- Cleavage by DPP-4 and half-life compared to endogenous GLP1 ([3]; ref Kim and Egan, 2008): reduces its cleavage by DPP-4 and prolongs its half-life
- c-Fos activation of neurons in AHN, PVH and LHA, control mice (hypothalamic neurons; anesthetized control mice, ten minutes after intravenous injection, 90 nmol/Kg): activated
- c-Fos expression in DMH and ZI, control mice (hypothalamic neurons; control mice, one hour after intraperitoneal injection): did not significantly upregulate c-Fos expression
- c-Fos expression, iBot mice (hypothalamic neurons; iBot littermates, one hour after intraperitoneal injection, Fig. 2d-f): unaffected
- c-Fos expression in hypothalamic neurons, iBot mice (hypothalamic neurons; mouse, in vivo, iv): failed to significantly induce c-Fos expression
- c-Fos activation of neurons in PVH and LHA (not AHN), control mice (hypothalamic neurons; unanesthetized control mice, one hour after intraperitoneal injection, Fig. 2): remain activated
- Route of brain entry of fluorescently labeled liraglutide [1]: did not cross the microvascular endothelial cells of the BBB; also recorded: extravasated through the fenestrated vessels of the ME
- pCREB in tanycytes and neuron-like cells of the ME and vmARH vs saline [4]: markedly induced pCREB

Compound: Glucagon-like peptide 1 (GLP1; 7–36 amide)
- Degradation by DPP-4 in vivo ([3]; in vivo, ref not given): rapid degradation
